Measurements as given in ChEMBL document CHEMBL3992522, “Antileishmanial Activity of Pyrazolopyridine Derivatives and Their Potential as an Adjunct Therapy with Miltefosine” (J Med Chem, 2017).
≈ marks a conversion by molar mass, not a printed value. Calls of active or inactive are those of the source. No cut-off for these calls is given here.

Experiments:
[1] = Selectivity index, ratio of CC50 for African green monkey Vero cells to IC50 for Leishmania donovani MHOM/IN/80/DD8 amastigote forms infected in mouse J774 cells; assay type: toxicity, cell-based; settings: read-out: Ratio CC50/IC50
Method in brief: (§1)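 CC50: Vero or J774 cells (1×10^5/well) exposed 72 h to seven two-fold dilutions, 500–7.81 μM; MTT 2 h at 37 °C, formazan in DMSO read at 540 nm. IC50: luciferase-expressing Dd8 amastigotes in J774 macrophages (1:8), 72 h, luminescence, four-parameter Hill fit. SI = CC50/IC50, IC50 mean of three experiments.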

[2] = Metabolic stability in mouse liver S9 fractions assessed as rate constant for metabolism at 1 mM after 60 mins in presence of NADPH by HPLC method; assay type: ADME, tissue-based
[3] = tested on: Leishmania donovani; assay: Antileishmanial activity against Leishmania donovani MHOM/IN/80/DD8 promastigote forms harboring luciferase gene at 25 uM after 72 hrs by Steady-Glo reagent based luminescence assay relative to control; assay type: functional; settings: MHOM/IN/80/DD8, 72 h, read-out: GI
Method in brief: (§2)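 Exponential-phase Dd8-Luc promastigotes at 1×10^6/mL in M199 with 10% FBS, 24 °C, given 50 and 25 µM for 72 h. Vehicle 0.1% DMSO. Steady-Glo added 1:1, luminescence (RLU) read. IC50 from four-parameter Hill regression, derived only where inhibition exceeded 90%. Means of at least three independent experiments.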

[4] = Stability in pH 1.2 simulated gastric fluid at 5 ug/ml after 120 mins by HPLC method
Method in brief: (§3)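 Incubated in simulated gastric fluid (pH 1.2) or simulated intestinal fluid (pH 6.5); percentage remaining intact determined after 120 min.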

[5] = Cytotoxicity against African green monkey Vero cells assessed as reduction in cell viability after 72 hrs by MTT assay; assay type: cell-based; settings: chlorocebus sabaeus
Method in brief: (§4)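 Vero and J774 cells seeded at 1×10^5 per well for 24 h, then exposed 72 h to seven two-fold dilutions from 500 to 7.81 μM. MTT solution (5 mg/mL stock) added for 2 h at 37 °C, formazan dissolved in DMSO and read at 540 nm. CC50 derived by the Huber and Koella method.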

[6] = Cytotoxicity against mouse J774 cells assessed as reduction in cell viability after 72 hrs by MTT assay; assay type: cell-based; method in brief: as §4
[7] = tested on: Leishmania donovani; assay: Antileishmanial activity against Leishmania donovani MHOM/IN/80/DD8 promastigote forms harboring luciferase gene at 50 uM after 72 hrs by Steady-Glo reagent based luminescence assay relative to control; assay type: functional; settings: MHOM/IN/80/DD8, 72 h, read-out: GI; method in brief: as §2
[8] = Cytotoxicity against African green monkey Vero cells assessed as cell viability up to 200 uM after 72 hrs by MTT assay relative to control; assay type: cell-based; settings: chlorocebus sabaeus, read-out: Activity
[9] = Cytotoxicity against mouse J774 cells assessed as cell viability […] after 72 hrs by MTT assay relative to control; assay type: cell-based; settings: read-out: Activity; method in brief: as §4
[10] = tested on: Liver; assay: Intrinsic clearance in mouse liver S9 fractions assessed per mg protein at 1 mM in presence of NADPH by HPLC method; assay type: ADME; settings: s9, 1000 µM
[11] = tested on: Leishmania donovani; assay: Antileishmanial activity against Leishmania donovani MHOM/IN/80/DD8 promastigote forms harboring luciferase gene after 72 hrs by Steady-Glo reagent based luminescence assay; assay type: functional; settings: MHOM/IN/80/DD8, 72 h; method in brief: as §2
[12] = tested on: Leishmania donovani; assay: Antileishmanial activity against Leishmania donovani MHOM/IN/80/DD8 promastigote forms harboring luciferase gene at 6.25 to 12.5 uM up to 4 days by Steady-Glo reagent based luminescence assay; assay type: functional
Method in brief: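 Log-phase luciferase promastigotes at 1.0×10^6 at 24 °C, pH 7.4, given two-fold dilutions from 200 to 6.25 µM. RLU in lysed cultures measured daily for up to 4 days to plot growth curves. Three independent experiments.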

[13] = tested on: Leishmania donovani; assay: Antileishmanial activity against Leishmania donovani MHOM/IN/80/DD8 amastigote forms harboring luciferase gene infected in mouse J774 cells at 50 uM after 72 hrs by Steady-Glo reagent based luminescence assay relative to control; assay type: functional; settings: MHOM/IN/80/DD8, J774, 72 h, read-out: GI
Method in brief: (§5)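 Stationary-phase luciferase-expressing Dd8 promastigotes infected into J774 macrophages (4×10^4/mL seeded, 24 h, 37 °C, 5% CO2) at 1:8 macrophage:parasite for 24 h. Non-internalised parasites washed off. Compounds added at 50 and 25 µM in RPMI/10% FBS for 72 h. Lysis with Steady-Glo luciferin reagent plus PBS, luminescence read. Inhibition relative to untreated infected controls.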

[14] = Half life in mouse liver S9 fractions at 1 mM in presence of NADPH by HPLC method; assay type: ADME, tissue-based
[15] = tested on: Leishmania donovani; assay: Antileishmanial activity against Leishmania donovani MHOM/IN/80/DD8 amastigote forms harboring luciferase gene infected in mouse J774 cells at 25 uM after 72 hrs by Steady-Glo reagent based luminescence assay relative to control; assay type: functional; settings: MHOM/IN/80/DD8, J774, 72 h, read-out: GI; method in brief: as §5
[16] = tested on: Leishmania donovani; assay: Antileishmanial activity against Leishmania donovani MHOM/IN/80/DD8 amastigote forms harboring luciferase gene infected in mouse J774 cells after 72 hrs by Steady-Glo reagent based luminescence assay; assay type: functional, cell-based; settings: MHOM/IN/80/DD8, J774, 72 h
[17] = tested on: Leishmania donovani; assay: Antileishmanial activity against Leishmania donovani amastigote forms infected in Balb/c mouse assessed as inhibition of parasitic burden in spleen up to 100 mg/kg, ip administered for 5 consecutive days measured on day 7 post last treatment by Giemsa staining based assay relative to control; assay type: functional
[18] = Stability in pH 6.5 simulated intestinal fluid at 5 ug/ml after 120 mins by HPLC method; method in brief: as §3
[19] = Selectivity index, ratio of CC50 for mouse J774 cells to IC50 for Leishmania donovani MHOM/IN/80/DD8 amastigote forms infected in mouse J774 cells; assay type: toxicity, cell-based; settings: read-out: Ratio CC50/IC50; method in brief: as §1
[20] = tested on: Leishmania donovani; assay: Antileishmanial activity against Leishmania donovani MHOM/IN/80/DD8 amastigote forms harboring luciferase gene infected in mouse J774 cells at 50 uM up to 72 hrs by Giemsa staining based assay relative to control; assay type: functional; settings: MHOM/IN/80/DD8, J774, 72 h
Method in brief: (§6)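 J774 macrophages in chamber slides infected with Dd8 promastigotes (1:10 cell:parasite in methods; 1:8 in legend) for 24 h, then treated 48 and 72 h. Cells methanol-fixed, stained with 20% Giemsa. Amastigotes per 100 macrophages counted against untreated infected controls.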

[21] = tested on: Leishmania donovani; assay: Antileishmanial activity against Leishmania donovani amastigote forms infected in Balb/c mouse assessed as inhibition of parasitic burden in spleen at 200 mg/kg, ip administered for 5 consecutive days measured on day 7 post last treatment by Giemsa staining based assay relative to control; assay type: functional
[22] = tested on: Leishmania donovani; assay: Antileishmanial activity against Leishmania donovani MHOM/IN/80/DD8 promastigote forms harboring luciferase gene at 9.59 uM up to 72 hrs by MTT assay relative to control; assay type: functional; settings: MHOM/IN/80/DD8, 72 h
[23] = tested on: Leishmania donovani; assay: Antileishmanial activity against Leishmania donovani MHOM/IN/80/DD8 amastigote forms harboring luciferase gene infected in mouse J774 cells after 72 hrs by Steady-Glo reagent based two fold dilution assay; assay type: functional; settings: MHOM/IN/80/DD8, 72 h
Method in brief: (§7)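 Promastigotes or J774-resident amastigotes treated 72 h with six two-fold dilutions from 200 µM down to 6.25 µM. Luciferase RLU fitted by four-parameter Hill non-linear regression to derive the […] inhibitory concentration (MIC).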

[24] = tested on: Leishmania donovani; assay: Antileishmanial activity against Leishmania donovani MHOM/IN/80/DD8 amastigote forms harboring luciferase gene infected in mouse J774 cells at 7.36 uM up to 72 hrs by Giemsa staining based assay relative to control; assay type: functional; settings: MHOM/IN/80/DD8, J774, 72 h; method in brief: as §6
[25] = Metabolic stability in mouse liver S9 fractions at 1 mM after 60 mins in presence of NADPH by HPLC method; assay type: ADME; settings: read-out: Stability
[26] = tested on: Leishmania donovani; assay: Antileishmanial activity against Leishmania donovani MHOM/IN/80/DD8 amastigote forms harboring luciferase gene infected in mouse J774 cells at 6.25 to 12.5 uM up to 4 days by Steady-Glo reagent based luminescence assay; assay type: functional, cell-based
Method in brief: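 Infected J774 macrophages held at 37 °C with two-fold dilutions from 200 to 6.25 µM. Intracellular amastigote growth followed by luciferase activity in lysed macrophages, expressed as RLU, over time. Three independent experiments.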

[27] = tested on: Leishmania donovani; assay: Antileishmanial activity against Leishmania donovani amastigote forms infected in Balb/c mouse assessed as inhibition of parasitic burden in liver at 200 mg/kg, ip administered for 5 consecutive days measured on day 7 post last treatment by Giemsa staining based assay relative to control; assay type: functional
[28] = tested on: Leishmania donovani; assay: Antileishmanial activity against Leishmania donovani amastigote forms infected in Balb/c mouse assessed as inhibition of parasitic burden in liver up to 100 mg/kg, ip administered for 5 consecutive days measured on day 7 post last treatment by Giemsa staining based assay relative to control; assay type: functional
[29] = tested on: Leishmania donovani; assay: Antileishmanial activity against Leishmania donovani MHOM/IN/80/DD8 promastigote forms harboring luciferase gene after 72 hrs by Steady-Glo reagent based two fold dilution assay; assay type: functional; settings: MHOM/IN/80/DD8, 72 h; method in brief: as §7
[30] = tested on: Leishmania donovani; assay: Antileishmanial activity against Leishmania donovani MHOM/IN/80/DD8 promastigote forms harboring luciferase gene at 50 uM up to 72 hrs by MTT assay relative to control; assay type: functional; settings: MHOM/IN/80/DD8, 72 h

Question: Which selectivity ratio [1] does the source give for `COc1ccc(OC)c(C2C3=C(CC(C)(C)CC3=O)Nc3c2c(-c2c[nH]c4ccccc24)nn3-c2ccc(Cl)c(Cl)c2)c1` (stereo not given) here?
Answer: 67.6

Question: And the k el at 1 h, 1000 µM [2]?
Answer: 0.000283 s⁻¹

Question: What about the inhibition of growth at 25 µM [3] of the same compound?
Answer: 85.9%

Question: What about the Stability [4] of the same compound?
Answer: 75%

Question: What about the CC50 at 72 h [5] of the same compound?
Answer: 498 µM

Question: And the CC50 at 72 h [6]?
Answer: 482 µM

Question: What about the inhibition of growth at 50 µM [7] of the same compound?
Answer: 90.6%

Question: And the viability at 72 h [8]?
Answer: > 95%

Question: And the viability at 72 h [9]?
Answer: > 95%

Question: What about the CLH [10] of the same compound?
Answer: 34.65 µL/min

Question: What about the IC50 [11] of the same compound?
Answer: 9.59 µM

Question: What about the Activity [12] of the same compound?
Answer: Active

Question: What about the inhibition of growth at 50 µM [13] of the same compound?
Answer: 95.8%

Question: What about the half-life at 1000 µM [14] of the same compound?
Answer: 40 min

Question: What about the inhibition of growth at 25 µM [15] of the same compound?
Answer: 91.5%

Question: And the IC50 [16]?
Answer: 7.36 µM

Question: What about the “inhibition (INH)” value [17] of the same compound?
Answer: >50%

Question: And the Stability [18]?
Answer: 58%

Question: What about the selectivity ratio [19] of the same compound?
Answer: 65.5

Question: What about the inhibition at 50 µM [20] of the same compound?
Answer: > 93%

Question: What about the Imax [21] of the same compound?
Answer: 68%

Question: And the inhibition at 9.59 µM [22]?
Answer: > 95%

Question: And the MIC [23]?
Answer: 50 µM (≈ 30.7 µg/mL)

Question: What about the inhibition at 7.36 µM [24] of the same compound?
Answer: > 93%

Question: What about the remaining at 1 h, 1000 µM [25] of the same compound?
Answer: 31%

Question: And the Activity [26]?
Answer: Active

Question: And the Imax [27]?
Answer: 62%

Question: And the “inhibition (INH)” value [28]?
Answer: >50%

Question: What about the MIC [29] of the same compound?
Answer: 50 µM (≈ 30.7 µg/mL)

Question: What about the inhibition at 50 µM [30] of the same compound?
Answer: > 95%
